Data published in ChEMBL document CHEMBL3046951, “Volatile constituents from the leaves of Callicarpa japonica Thunb. and their antibacterial activities” (2004).

Key:
Assay type in all cases: functional
[1] = test system: Bacillus cereus; assay: Antimicrobial activity against Bacillus cereus ATCC 11778 assessed as growth inhibition rate at 13.56 mg/l after 72 hr by spectrophotometry; conditions: ATCC 11778, 72 h, read-out: GI
Method in brief: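 Pure volatile compounds (purity >95%; one at 90%) were tested against B. cereus ATCC 11778. The strain was grown at 30 °C in nutrient broth for 24 h, then subcultured for 18 h. Optical density was read in a Bioscreen C every 24 h for 72 h, with 10% Tween 80 as the control.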

[2] = test system: Staphylococcus aureus; assay: Antimicrobial activity against Staphylococcus aureus ATCC 25923 assessed as growth inhibition rate at 13.56 mg/l after 72 hr by spectrophotometry; conditions: ATCC 25923, 72 h, read-out: GI
[3] = test system: Escherichia coli; assay: Antimicrobial activity against Escherichia coli O157:H7 ATCC 43894 assessed as growth inhibition rate at 13.56 mg/l after 72 hr by spectrophotometry; conditions: O157:H7 ATCC 43894, 72 h, read-out: GI
[4] = test system: Listeria monocytogenes; assay: Antimicrobial activity against Listeria monocytogenes ATCC 19111 assessed as growth inhibition rate at 13.56 mg/l after 72 hr by spectrophotometry; conditions: ATCC 19111, 72 h, read-out: GI
Method in brief: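 L. monocytogenes was grown at 30 °C in tryptic soy broth, subcultured for 18 h, and exposed to pure volatile compounds (>95% purity). Growth was followed by Bioscreen C optical density every 24 h for 72 h against a 10% Tween 80 control.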

[5] = test system: Salmonella typhimurium; assay: Antimicrobial activity against Salmonella enterica subsp. enterica serovar Typhimurium ATCC 14028 assessed as growth inhibition rate at 13.56 mg/l after 72 hr by spectrophotometry; conditions: ATCC 14028, 72 h, read-out: GI
Method in brief: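 Salmonella Typhimurium ATCC 14028 grown in nutrient broth at 30 °C, precultured 24 h, then subcultured 1:100 for 18 h before testing. Single volatile compounds (>95% pure) were added. OD was read every 24 h over 72 h in a Bioscreen C, with 10% Tween 80 as the comparison control.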

[6] = test system: Vibrio parahaemolyticus; assay: Antimicrobial activity against Vibrio parahaemolyticus ATCC 33844 assessed as growth inhibition rate at 13.56 mg/l after 72 hr by spectrophotometry; conditions: ATCC 33844, 72 h, read-out: GI

## CCC/C=C/CO
[1]
  inhibition of growth at 13.56 µg/mL: 52.5%
[2]
  inhibition of growth at 13.56 µg/mL: 29.5%
[3]
  inhibition of growth at 13.56 µg/mL: 31.8%
[4]
  inhibition of growth at 13.56 µg/mL: 19.2%
[5]
  inhibition of growth at 13.56 µg/mL: 29.1%
[6]
  inhibition of growth at 13.56 µg/mL: 38.6%
